Source: ChEMBL document CHEMBL3864163, “I. Discovery of a novel series of CXCR3 antagonists. Multiparametric optimization of N,N-disubstituted benzylamines” (Bioorg Med Chem Lett, 2016)
pIC50: −log10 of the molar value.

What was measured:
[1] = target: T1, C-X-C chemokine receptor type 3 (Homo sapiens, UniProt P49682); test: Displacement of [125I]-CXCL10 from human recombinant CXCR3 transfected in Flp-In-CHO cell membranes after 60 mins by gamma counting method
T1 sequence (P49682 whole entry): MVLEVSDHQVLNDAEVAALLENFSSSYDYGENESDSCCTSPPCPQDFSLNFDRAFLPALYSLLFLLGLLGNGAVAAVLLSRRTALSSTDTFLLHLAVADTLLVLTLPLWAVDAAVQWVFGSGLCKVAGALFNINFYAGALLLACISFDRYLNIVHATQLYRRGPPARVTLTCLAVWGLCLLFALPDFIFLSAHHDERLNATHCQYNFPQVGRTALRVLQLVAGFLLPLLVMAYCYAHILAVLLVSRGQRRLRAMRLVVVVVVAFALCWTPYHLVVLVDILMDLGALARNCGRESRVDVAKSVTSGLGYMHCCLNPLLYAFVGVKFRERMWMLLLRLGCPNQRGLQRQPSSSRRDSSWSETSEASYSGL

[2] = Metabolic stability in human liver microsomes assessed as parent compound remaining in presence of NADPH by LC-MS/MS method; assay type: ADME
In short: (§1)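 Compound incubated with liver microsomes (human or mouse) plus NADPH at 37 °C. Loss of parent was followed by LC-MS-MS and reported as percent. Stability bands: low <40%, medium 40–60%, high >60%.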

[3] = Metabolic stability in mouse liver microsomes assessed as parent compound remaining in presence of NADPH by LC-MS/MS method; assay type: ADME; in short: as §1

pIC50 [1] | Stability [2] [%] | Stability [3] [%] | Structure (SMILES)
6.64 | 29 | 19 | Cc1cc(CN(C)C(C)c2ccc3c(c2)CCO3)ccc1OCCN1C(=O)CCC1=O (stereo not drawn)
6.11 |  |  | COc1cc(CNC(C)(C)c2ccc3c(c2)CCO3)ccc1OCCN1C(=O)CCC1=O
6.48 |  |  | COc1cc(CN(C)C(CC(C)C)c2ccc3c(c2)CCO3)ccc1OCCN1C(=O)CCC1=O (stereo not drawn)
7.28 | 35 | 27 | COc1cc(CN(CC2CCCCC2)C(C)c2ccc3c(c2)CCO3)ccc1OCCN1C(=O)CCC1=O (stereo not drawn)
6.69 | 28 | 26 | COc1cc(CN(C)C(C)c2ccc3c(c2)CCO3)ccc1OCCN1C(=O)CN(C)C1=O (stereo not drawn)
7.09 | 3 | 4 | COc1cc(CN(CCO)C(C)c2ccc3c(c2)CCO3)ccc1OCCN1C(=O)CCC1=O (stereo not drawn)
6.96 | 9 | 8 | CCCC(c1ccc2c(c1)CCO2)N(C)Cc1ccc(OCCN2C(=O)CCC2=O)c(OC)c1 (stereo not drawn)
6.08 |  |  | COc1cc(CN(C[C@H]2CC[C@H](C(=O)OC)CC2)[C@H]2CCc3cc(Cl)ccc32)ccc1OCCN1C(=O)CCC1=O
5.38 | 52 |  | COc1cc(CN(Cc2ccc(C(=O)O)cc2)C(c2ccc3c(c2)CCO3)C2CCCC2)ccc1OCCN1C(=O)CCC1=O (stereo not drawn)
7.42 | 19 | 19 | CCC(c1ccc2c(c1)CCO2)N(Cc1ccc(OCCN2C(=O)CCC2=O)c(OC)c1)CC(C)C (stereo not drawn)
6.22 | 61 | 62 | COc1cc(CNC(C)c2ccc3c(c2)CCO3)ccc1OCCN1C(=O)CCC1=O (stereo not drawn)
7.11 | 2 | 0 | COc1cc(CN(CC(C)O)C(C)c2ccc3c(c2)CCO3)ccc1OCCN1C(=O)CCC1=O (stereo not drawn)
5.92 |  |  | CCCC(NCc1ccc(OCCN2C(=O)CCC2=O)c(OC)c1)c1ccc2c(c1)CCO2 (stereo not drawn)
6.96 | 5 | 5 | CCC(c1ccc2c(c1)CCO2)N(CC)Cc1ccc(OCCN2C(=O)CCC2=O)c(OC)c1 (stereo not drawn)
6.54 | 61 | 67 | COc1cc(CNCc2ccc3c(c2)CCO3)ccc1OCCN1C(=O)CCC1=O
6.10 |  |  | COc1cc(CN(C)[C@H](C)c2ccc3c(c2)CCO3)ccc1OCCN1C(=O)CCC1=O
7.01 | 24 | 19 | COc1cc(CN(Cc2ccc(F)cc2)C(C)c2ccc3c(c2)CCO3)ccc1OCCN1C(=O)CCC1=O (stereo not drawn)
6.47 | 28 | 24 | COc1cc(CN(Cc2ccc3c(c2)CCO3)C(C)c2ccc3c(c2)CCO3)ccc1OCCN1C(=O)CCC1=O (stereo not drawn)
5.49 |  |  | COc1cc(CNC(c2ccc3c(c2)CCO3)C2CCCC2)ccc1OCCN1C(=O)CCC1=O (stereo not drawn)
7.26 | 2 | 9 | COc1cc(CN(CC(C)C)C(C)c2ccc3c(c2)CCO3)ccc1OCCN1C(=O)CCC1=O (stereo not drawn)
6.73 | 14 | 17 | CC(c1ccc2c(c1)CCO2)N(C)Cc1ccc(OCCN2C(=O)CCC2=O)c(Cl)c1 (stereo not drawn)
6.92 | 4 | 7 | COc1cc(CN(C)C(C)c2ccc3c(c2)CCO3)ccc1OCCN1C(=O)CSC1=O (stereo not drawn)
6.69 | 2 | 0 | COc1cc(CN(CC(C)=O)C(C)c2ccc3c(c2)CCO3)ccc1OCCN1C(=O)CCC1=O (stereo not drawn)
5.97 |  |  | CCC(NCc1ccc(OCCN2C(=O)CCC2=O)c(OC)c1)c1ccc2c(c1)CCO2 (stereo not drawn)
5.74 |  |  | COc1cc(CNC(CC(C)C)c2ccc3c(c2)CCO3)ccc1OCCN1C(=O)CCC1=O (stereo not drawn)
6.72 | 19 | 29 | COc1cc(CN(Cc2cccnc2)C(C)c2ccc3c(c2)CCO3)ccc1OCCN1C(=O)CCC1=O (stereo not drawn)
6.35 |  |  | COc1cc(CN(C)C(C)c2ccc3c(c2)CCO3)ccc1NCCN1C(=O)CCC1=O (stereo not drawn)
6.81 |  |  | COc1cc(CN(C)[C@@H](C)c2ccc3c(c2)CCO3)ccc1OCCN1C(=O)CCC1=O
